Only some compounds are listed: those with a hit (about 2.1% of all), similar ones and a draw of the others.
TRPN1 ag = agonists of zebrafish TRPN1 channel; HEK293 zebrafish TRPN1-YFP, Fluo-8 calcium fluorescence; 100% = response to 87 µM carbachol; activation, % at 3 µM; hit rate 0.18% among 220,000; AID 1424;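 active means activation above its plate's cutoff, the mean activation of test wells on that plate plus 3 SD, cut at about 19% in these data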
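Control set: carbachol 87 µM as high control, DMSO as low control; system: HEK293 stable line with zebrafish TRPN1-YFP; read-out: % activation versus carbachol response; detection: intracellular calcium fluorescence with Fluo-8; doses: single test compound dose, 3 µM nominal, 0.3% DMSO; schedule: dye 1 h 37 °C plus 30 min RT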
CRFR2-BP antag = blocks CRF-induced signaling of the CRF-BP/CRF-R2 complex; HEK293 CRF-R2/CRF-BP, CRF-induced calcium fluorescence; inhibition, % at 11.8 µM; hit rate 0.59% among 350,000;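 active means inhibition of the ligand-induced calcium signal above about 50% at the single tested concentration, limit read from the data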
CRFR2-BP ag = agonists of human CRF-binding protein/CRF-R2 receptor complex. HEK293 CRF-R2/CRF-BP, calcium dye fluorescence (FLIPR); percent of saturating CRF peptide response. activation, % at 13.2 µM. hit rate 0.46% among 350,000. AID 588473;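 active means activation of at least 50%, plus an integration ratio under a set limit after plate pattern correction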
TRPML3 agonist = agonists of human TRPML3 channel. activation, % at 3 µM. HEK293 TRPML3-YFP, Fluo-8 calcium fluorescence; 100% = the carbachol control signal. hit rate 0.29% among 220,000. AID 1448;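 active means activation above its plate's cutoff, the mean activation of the plate's test wells plus 3 SD, cut at about 12% in these data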
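Test system: TRPML3-YFP stable HEK293 cells. Doses: single point at 3 µM. Incubation: dye loading 1 h 37 °C then 30 min ambient, 125 s read. Signal: Fluo-8 calcium dye fluorescence, ex 470-495, em 515-575 nm. Measure: percent activation from peak-to-basal fluorescence ratio, scaled between DMSO and carbachol.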
VIM-2 inhibitor = blocks Pseudomonas aeruginosa VIM-2 metallo-beta-lactamase; hit rate 0.89% among 290,000; AID 1527; purified VIM-2, nitrocefin hydrolysis, epi-absorbance fluorescence; inhibition, % at 5.6 µM;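 active means inhibition above the mean of all tested compounds plus 3 SD, cutoff set per screening run, cut at about 7.5% in these data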;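 further: red hydrolysis product quenches plate fluorescence so inhibitors raise well fluorescence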
IMP-1 inh-1 = inhibitors of Pseudomonas aeruginosa IMP-1 metallo-beta-lactamase. purified IMP-1, nitrocefin hydrolysis, epi-absorbance fluorescence. inhibition, % at 5.6 µM. AID 1556. hit rate 0.45% among 290,000;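 active means inhibition above the mean plus 3 SD of all compounds in the same screening run, cut at about 4.5% in these data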
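Assay system: purified IMP-1; Quantity: IMP-1 0.2 nM before substrate addition; Medium: HEPES buffer pH 7.1 with ZnSO4 and Brij 35; Incubation: 15 min enzyme–compound preincubation, then 25 min nitrocefin reaction, 25 °C; Signal: fluorescence quenching readout, ex 480/em 530 nm; Controls: DMSO with and without IMP-1; Repeats: singlicate testing.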
IMP-1 inh-2 = selectivity counter-screen for VIM-2 inhibitors: IMP-1 metallo-beta-lactamase inhibitors | inhibition, % at 5.6 µM | purified IMP-1, nitrocefin hydrolysis, epi-absorbance fluorescence | 1,300 tested, under 10 active | AID 1856 | shares compounds with VIM-2 inhibitor; call rule not given here
VIM-2 FRET inh = counter-screen for VIM-2 inhibitors: epi-absorbance artifacts via FRET. shares compounds with VIM-2 inhibitor. purified VIM-2, CCF2 FRET substrate hydrolysis. inhibition, % at 5.6 µM. hit rate 23% among 1,300;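 active means inhibition above the mean of all tested compounds plus 3 SD, cut at about 19% in these data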
TEM-1 inh = blocks E. coli TEM-1 beta-lactamase in VIM-2 selectivity screen; shares compounds with VIM-2 inhibitor; Purified TEM-1, nitrocefin hydrolysis, epi-absorbance fluorescence; inhibition, % at 5.6 µM; hit rate 3% among 1,300; AID 1866;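 active means inhibition above that campaign's mean inhibition plus 3 SD, cut at about 0.46% in these data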
Target sequence (P62593 whole entry, looked up): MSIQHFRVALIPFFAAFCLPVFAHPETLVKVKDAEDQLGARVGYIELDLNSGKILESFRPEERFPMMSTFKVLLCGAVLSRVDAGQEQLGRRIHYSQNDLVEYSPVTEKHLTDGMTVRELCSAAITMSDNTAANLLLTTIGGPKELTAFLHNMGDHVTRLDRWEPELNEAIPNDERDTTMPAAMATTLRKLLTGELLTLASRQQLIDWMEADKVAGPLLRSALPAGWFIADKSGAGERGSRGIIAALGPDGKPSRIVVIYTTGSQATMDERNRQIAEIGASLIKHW
VIM-2 confirm 2 = confirmation of P. aeruginosa VIM-2 metallo-beta-lactamase inhibitors; shares compounds with VIM-2 inhibitor; hit rate 96% among 1,300; inhibition, % at 5.6 µM; AID 2187; purified VIM-2, nitrocefin hydrolysis, epi-absorbance;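 active means inhibition of the VIM-2 beta-lactamase enzyme above about 11% from the earlier first-round screen, limit read from the data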
A number is an active result; n = inactive; x = no result shown.

SMILES	TRPN1 ag	CRFR2-BP antag	CRFR2-BP ag	TRPML3 agonist	VIM-2 inhibitor	IMP-1 inh-1	IMP-1 inh-2	VIM-2 FRET inh	TEM-1 inh	VIM-2 confirm 2
CCC[C@@H](CNC)NC[C@H](Cc1ccccc1)NCCCCc1ccccc1	x	n	n	x	55.6	n	n	n	n	65.8
O=c1c(Cc2c(F)cccc2Cl)c(O)ccn1C1CC1	n	n	n	n	n	n	x	x	x	x
Cc1cccn2c(=O)c3cc(C(=O)NCCN4CCOCC4)n(C)c3nc12	x	n	n	x	19	n	n	n	n	28
CCOC(=O)c1cnc2c(C(F)(F)F)cccc2c1NCCCN1CCOCC1	x	n	n	x	20.4	n	n	n	n	27.2
Cc1ccc2cccnc2c1N	n	n	n	n	16	n	n	n	n	40
O=C(Nc1cccc(N2C(=O)C3CCCCC3C2=O)c1)c1ccccc1 (stereo not drawn)	x	n	n	x	n	n	x	x	x	x
COc1ccc(NS(=O)(=O)c2cccc(C(=O)N3CCN(c4ccccc4O)CC3)c2)cc1	x	n	n	x	x	x	x	x	x	x
COc1ccc2nc(SCC(=O)N3CCN(c4ccc(F)cc4)CC3)c(C#N)cc2c1	n	n	n	n	15.2	n	n	n	n	41.9
CCOC(=O)c1cnc2ccc(C(=O)OC)cc2c1NCCCN1CCOCC1	x	n	n	x	70	n	n	n	n	82
CC/C(=N\NC(=O)c1cccnc1)c1ccc2c(c1)OCCO2	n	n	n	n	46	n	n	n	n	n
Cc1ccc(S(=O)(=O)n2[nH]c(=O)cc2NC(=O)c2cccs2)cc1	n	x	x	n	70	n	n	91	n	84
O=C(NC(=S)Nc1ccccc1N1CCCC1)c1ccccc1Br	x	x	x	x	17	n	n	n	n	n
COCCn1c(C)cc(/C=C(\C#N)C(=O)OCC(=O)N(C)c2c(N)n(Cc3ccccc3)c(=O)[nH]c2=O)c1C	x	n	n	x	x	x	x	x	x	x
COc1ccc(C(=O)NCC(=O)OC2CCCCC2=O)cc1 (stereo not drawn)	n	n	n	n	n	n	x	x	x	x
COc1ccc(C(=O)NCCCN2CCOCC2)cc1OC	n	n	n	n	n	n	x	x	x	x
CC(Oc1ccc2c(c1)oc(=O)c1ccccc12)C(=O)NCCN1CCOCC1 (stereo not drawn)	x	n	n	x	14	n	n	n	n	23
N#CCc1nc2ccc(S(=O)(=O)N3CCOCC3)cc2s1	n	n	n	n	n	n	x	x	x	x
Nc1nccc(-c2ccc(-n3cnc4ccccc43)cc2)n1	n	n	n	n	18.1	n	n	n	n	38.5
CCCc1cc(=O)oc2c3c(cc(OCC(=O)NCCCn4ccnc4)c12)OC(C)(C)CC3	x	n	n	x	17	n	n	n	n	28
CCC(c1n[nH]c(=S)n1-c1ccccc1)N(C)C (stereo not drawn)	n	n	n	n	17	n	n	34	n	26
COc1ccc(/C=C2/SC(c3ccc(C)cc3)=NC2=O)cc1OC	n	n	n	n	15.1	n	9.4	n	19.6	13.8
COc1ccc([C@H]2CC(=O)C=C(c3ccccc3OC)C2)cc1OC	x	n	n	x	x	x	x	x	x	x
COc1ccc(-c2cc(C(F)(F)F)n3nc(C(=O)N4CCN5CCCC5C4)cc3n2)cc1OC (stereo not drawn)	x	n	n	x	26	n	n	n	n	40
Cc1ccc(C(=O)OCC(=O)c2c[nH]c3ccccc23)cc1S(=O)(=O)N1CCOCC1	x	n	n	x	x	x	x	x	x	x
C[N+]1=C(/C=C/Nc2ccccc2Cl)C(C)(C)c2ccccc21	n	n	n	n	n	n	x	x	x	x
CC(C)(C)OC(=O)N1CCC2(CC1)C(C#N)=C(N)OC1=C2C(=O)CCC1	n	n	n	n	n	n	x	x	x	x
CC1CC(C)CN(CCCNC(=O)C2CCN(c3ncnc4c3sc3cccc(F)c34)CC2)C1 (stereo not drawn)	n	x	x	n	25	n	n	n	n	36
O=C(NCc1cccc(Cl)c1)c1cccc(S(=O)(=O)N2CCCCC2)c1	x	n	n	x	x	x	x	x	x	x
CC1CCN(c2c(NCC3CCC(C(=O)NCCCc4ccccc4)CC3)c(=O)c2=O)CC1 (stereo not drawn)	n	n	n	n	n	n	x	x	x	x
CCN(CC)C(=O)CSc1nc2ccccc2c(=O)n1CC	n	n	n	n	n	n	x	x	x	x
